Assay results gathered from unrelated publications.
Protocols differ between the studies behind these lines.
Observed: metabolic stability
Medium: liver microsomes

`CCCn1nc(C(=O)N2CCCCC2)c2c1CCC(NCCN1CCCCC1)C2` (centres unmarked) gave a compound remaining of 54% (mouse; 10 µM; 1 h).
With `Cc1ccc2c(c1)nc(CCc1cccc3cccnc13)n2-c1ccccc1` the compound remaining was 0.05% (rat; 1.5 µM; 45 min).
`CCCn1nc(C(=O)N2CCCCC2)c2c1CCC(N1CCc3ccccc3C1)C2` (centres unmarked) gave a compound remaining of less than 25% (mouse; 10 µM; 1 h).
`O=S(=O)(c1cccc2cccnc12)N1CC(c2nc(-c3ccc(F)cc3)no2)C1` gave a compound remaining of 74% (mouse; 10 min).
For `Cc1ncsc1-c1ccc(CNC(=O)[C@@H]2C[C@@H](O)CN2C(=O)[C@@H](NC(=O)CCCCCCCCCCNC(=O)O[C@H]2C[C@@H](C)C=C3C=C[C@H](C)[C@H](CC[C@@H]4C[C@@H](O)CC(=O)O4)[C@H]32)C(C)(C)C)cc1`, the compound remaining was 1.42% (mouse; 1 µM; 45 min; pH 7.4).
The compound remaining of `Cc1ccc2c(c1)nc(/C=C/c1cccc3cccnc13)n2-c1ccccc1` is reported as 75.4% (rat; 1.5 µM; 5 min).
The compound remaining of `CS(=O)(=O)c1ccc(-c2cnc(N)c(-c3ccc(C(F)(F)F)nc3)c2)cc1` is reported as greater than 99% (male CD-1 mouse; 1 µM; 30 min).
The compound remaining of `N#Cc1ccc(C[C@@H](NC(=O)Nc2ccc([N+](=O)[O-])cc2)C(=O)NCC2(c3ccccc3)CC2)cc1` is reported as greater than 20% (rat; 10 µM; 30 min; pH 7.4).
`O=C(Nc1ccc(S(=O)(=O)N2CCC(Cl)CC2)cc1)c1ccc([N+](=O)[O-])o1` gave a compound remaining of 0.02% (mouse; 1 µM; 1 h; pH 7.4).
The compound remaining of `CCCn1nc(C(=O)N2CCCCC2)c2c1CCC(NCc1ccc(N3CCCCC3)cc1)C2` (centres unmarked) is reported as 47% (mouse; 10 µM; 1 h).
`N#Cc1ccc(C[C@@H](NC(=O)Nc2ccc(F)cc2)C(=O)NCC2(c3ccc(OC(F)(F)F)cc3)CC2)cc1` has a compound remaining of greater than 80% (rat; 10 µM; 30 min; pH 7.4).
